The list is not random: actives were taken first. Their share in the collection is about 4.7%.
Mdm2-MdmX inh: inhibitors of human Mdm2-MdmX association, primary screen, cell-based, luminescence, split luciferase, SaOS-2, uHTS. inhibition, % at 8 µM. Protein Mdm4 (Homo sapiens) + E3 ubiquitin-protein ligase Mdm2 (Homo sapiens), …. SaOS-2 split-luciferase Mdm2/MdmX complementation. hit rate 3% among 330,000;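 active = inhibition of at least 50% at 8 µM in the primary screen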
Jurkat NFkB inh: inhibitors of induced NF-kB luciferase reporter, primary screen, TCR NF-kB activation inhibitor project, cell-based, luminescence, uHTS; Jurkat, PMA/ionomycin-induced NF-kB luciferase reporter; inhibition, % at 4 µM; hit rate 0.53% among 330,000; AID 435003, 2010; in the data active = inhibition above about 50%
IMP-1 inhibitor: IMP-1 metallo-beta-lactamase inhibitors, primary screen, biochemical, epi-absorbance readout, Pseudomonas aeruginosa enzyme; purified IMP-1, nitrocefin hydrolysis, epi-absorbance fluorescence; inhibition, % at 5.6 µM; hit rate 0.45% among 290,000; metallo-beta-lactamase IMP-1 (Pseudomonas aeruginosa);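 active = inhibition above the mean plus 3 SD of all compounds in the same screening run, cut at about 4.5% in these data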;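 note: 0% = IMP-1 with DMSO and 100% = DMSO wells lacking enzyme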
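Test system: recombinant IMP-1 enzyme, purified / Medium: HEPES buffer pH 7.1 with ZnSO4 and Brij 35 / Doses: single dose, 5.6 µM / Times: 25 °C, 15 min preincubation, 25 min reaction / Detection: Epi-absorbance via hydrolysed-nitrocefin quenching of white-plate fluorescence, 480/530 nm, EDTA stop / Evaluation: percent inhibition from optical density relative to buffer-blank wells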
697 NFkB inh: inhibitors of PMA/ionomycin-induced NF-kB reporter, 697 cells, primary screen, B-cell NF-kB inhibitor project, cell-based, luminescence, uHTS | 697 B-cell NF-kB luciferase reporter, 16 h | inhibition, % at 4 µM | hit rate 0.33% among 330,000 | AID 435022, 2010; in the data active = inhibition above about 35%
aSyn UTR inh: MLPCN primary screen, SNCA 5' untranslated region. alpha-synuclein 5'UTR reporter, inhibitor activity. inhibition, % (tested at 7.5 µM). hit rate 0.82% among 300,000; in the data active = inhibition above about 60%;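 note: H4 neuroglioblastoma cells stably carrying SNCA 5'UTR luciferase fusion; 0% = DMSO wells and 100% = positive control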
VIM-2 inhibitor: VIM-2 metallo-beta-lactamase inhibitors, primary screen, biochemical, epi-absorbance readout, Pseudomonas aeruginosa enzyme; purified VIM-2, nitrocefin hydrolysis, epi-absorbance fluorescence; inhibition, % at 5.6 µM; hit rate 0.89% among 290,000;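 active = inhibition above the mean of all tested compounds plus 3 SD, cutoff set per screening run, cut at about 7.5% in these data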;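 note: red hydrolysis product quenches plate fluorescence so inhibitors raise well fluorescence; 0% = enzyme with DMSO and 100% = DMSO without enzyme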
Mdm2 MdmX conf: Mdm2-MdmX complex disruptors, retested hits, confirmation, luminescence, single concentration; shares compounds with Mdm2-MdmX inh; Mdm2-MdmX binding, luminescent assay; inhibition, % at 8 µM; hit rate 55% among 10,000; AID 489028, 2010; in the data active = inhibition above about 40%
FLuc counter: full-length luciferase signal inhibition, confirmation, counter-screen for Mdm2/MdmX interaction inhibitor project, cell-based, single concentration, SaOS-2; shares compounds with Mdm2-MdmX inh; SaOS-2 full-length luciferase counterscreen, luminescence; inhibition, % at 8 µM; hit rate 77% among 6,200; AID 504607, 2011;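 active = mean inhibition at 8 µM reaching about 37%, which flags the compound as non-specific, limit read from the data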;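 note: p53-null SaOS-2 cells with luciferase driven by a doxycycline-inducible promoter; compound on cells about two nights before reading with doxycycline added after day one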
Active calls of the source: *; / = not tested or not shown.

SMILES | Mdm2-MdmX inh | Jurkat NFkB inh | IMP-1 inhibitor | 697 NFkB inh | aSyn UTR inh | VIM-2 inhibitor | Mdm2 MdmX conf | FLuc counter
COC(=O)c1cc(NC(=O)COC(=O)C2COc3ccccc3O2)cc(C(=O)OC)c1 (configuration not stated) | -8 | -9 | / | 1 | / | / | / | /
O=[N+]([O-])c1ccc(N2N=C(c3ccccc3)CC2c2ccccc2O)cc1 (configuration not stated) | 90* | -14 | -4 | 9 | 11 | -1 | 36 | 104*
C#CCOCCOCCOCCNc1nc(N2CCN(C(=O)CCCCCCCCCCNC(=O)Cn3cc(C[C@@H](C)O)nn3)CC2)nc(N2CCN(C(=O)CCCCCCCCCCNC(=O)[C@@H]([C@H](C)CC)n3cc(CCCCCN)nn3)CC2)n1 | 98* | 48 | / | -21 | / | / | 77* | 27
O=C(CSc1nc2ccc(Nc3nc(N4CCOCC4)nc(N4CCOCC4)n3)cc2s1)N1CCOCC1 | 33 | 18 | -1 | 12 | 13 | -2 | / | /
N#Cc1ccc(OCC(=O)OCC(=O)c2ccc[nH]2)cc1 | 12 | -24 | / | 4 | / | / | / | /
O=C(NC1(Cc2ccccc2)CCN(Cc2ccc(-c3ccccc3)cc2)C1=O)c1ccccc1 (configuration not stated) | 63* | -1 | / | -10 | / | / | 41* | 77*
CCn1c2ccccc2c2nnc(SCC(N)=O)nc21 | -3 | -14 | -5 | -11 | -5 | 5 | / | /
COc1cccc(C2CC(=O)C3=C(C2)Nc2ccccc2N(C(=O)CCC(=O)O)C3c2ccc(F)cc2)c1 (configuration not stated) | -16 | 1 | -1 | 18 | 9 | -3 | / | /
O=C(/C=C/c1cccc(Cl)c1)c1nc2ccccc2[nH]1 | 92* | 3 | -3 | 4 | -61 | -3 | 4 | /
CCSc1nnc(NC(=O)CN2C(=O)N(C)C3(CCCCC3)C2=O)s1 | 5 | 6 | / | 7 | / | / | / | /
CCCOC(=O)Cn1cnc2scc(-c3ccc(OC)cc3)c2c1=O | -20 | -15 | -2 | -49 | 7 | 3 | / | /
CN(C)CCCN(Cc1cc2cc3c(cc2[nH]c1=O)OCO3)C(=S)Nc1cccc(Cl)c1 | 59* | -13 | 1 | -12 | -45 | -4 | 29 | /
Cc1nn(-c2ccc(F)cc2)c(Cl)c1C(=O)N(C)CC(=O)Nc1cccc(F)c1 | 12 | 9 | / | -3 | 2 | / | / | /
C=CCn1c(=O)c(C(=O)Nc2cccnc2)c(O)c2ccccc21 | 68* | 13 | -2 | 5 | -11 | -3 | 3 | /
Cc1snc2sc(C(=O)c3ccc(F)cc3)c(N)c12 | -78 | -72 | -1 | -79 | -96 | 1 | / | /
COc1ccc(C(CCNCc2ccccc2)c2ccc(F)cc2)cc1 (configuration not stated) | 46 | -3 | -5 | 6 | -41 | 1 | / | /
Cc1cccc(C)c1Nc1c(-c2ccccn2)nc2ccccn12 | 77* | 1 | -2 | -3 | 4 | -2 | 58* | 41*
COc1cccc(C(C(=O)NCC2CCCO2)N(C(=O)Cn2nnc3ccccc32)c2ccc(NC(C)=O)cc2)c1OC (configuration not stated) | 17 | -6 | -1 | 4 | 1 | 0 | / | /
Cc1csc(NC(=O)c2ccc(COc3ccccc3)o2)n1 | -19 | -19 | -2 | -65 | -136 | -1 | / | /
CC(=O)Nc1ccc(NC(=O)COC(=O)c2cc(S(=O)(=O)N3CCCC3)ccc2O)cc1 | 15 | 9 | / | 13 | / | / | / | /
CCOC(=O)c1ccccc1NC(=O)c1cn(-c2ccc(C)c(C)c2)c(=O)c2ccccc12 | 69* | 10 | -2 | 5 | 24 | 0 | 29 | /
Cc1sc2ncnc(N3CCC(C(=O)Nc4ccc(Br)cc4Br)CC3)c2c1C | 57* | 17 | / | 11 | -3 | / | 47* | 87*
O=C(NC1CCCC1)c1cccc2c1C(=O)c1ccc(/C=C/c3ccccc3)cc1S2(=O)=O | -19 | 3 | / | 15 | / | / | / | /
COc1cccc(CNc2ncnc3ccc(-c4c(C)noc4C)cc23)c1 | 85* | 10 | / | 23 | / | / | 73* | 31
CCn1c(NC(=S)Nc2ccccc2)nc2ccccc21 | -11 | -34 | -2 | -53 | -106 | -1 | / | /
SMILES | Mdm2-MdmX inh | Jurkat NFkB inh | IMP-1 inhibitor | 697 NFkB inh | aSyn UTR inh | VIM-2 inhibitor | Mdm2 MdmX conf | FLuc counter
COc1cc(C(CCN2CCCCC2)c2c(OC)cc(OC)c3c(-c4ccccc4)cc(=O)oc23)cc(OC)c1OC (configuration not stated) | 65* | 43 | / | 9 | 0 | / | 24 | /
O=C(OCn1ncc(Cl)c(Cl)c1=O)c1ccccc1Cl | / | / | -2 | / | 50 | -4 | / | /
CCCNC(=S)Nc1ccc(F)cc1F | 22 | 1 | -2 | 8 | -4 | -2 | / | /
O=C(NCC(c1ccco1)N1CCCC1)c1cc2cc(Cl)ccc2o1 (configuration not stated) | -4 | -11 | / | 10 | / | / | / | /
N#CC(C#N)=C(Nc1ccc(F)cc1)SCc1cccc(F)c1 | 90* | 6 | -2 | 14 | 24 | -4 | 92* | 23
O=C1NCCCCC1NS(=O)(=O)c1cccc2ccccc12 (configuration not stated) | 2 | -12 | -1 | -6 | 10 | -1 | / | /
O=C1c2ccccc2C(=O)c2c1cccc2N1CCCC1 | / | / | 1 | / | -49 | 4 | / | /
O=C(NCc1cccnc1)/C(=C/c1ccc(-c2cccc(Cl)c2)o1)S(=O)(=O)c1ccccc1 | 99* | 4 | -2 | -3 | -193 | -3 | 100* | 51*
O=C(CSc1nc2ccc(Nc3nc(N4CCOCC4)nc(N4CCOCC4)n3)cc2s1)Nc1ccccc1F | 91* | 19 | 0 | 6 | / | -2 | 26 | /
O=C(NC(Nc1ncc(S(=O)(=O)c2ccc([N+](=O)[O-])cc2)s1)(C(F)(F)F)C(F)(F)F)c1ccc(Cl)cc1 | 97* | 3 | -1 | 5 | 73* | 0 | 96* | 30
O=C(O)CSc1nnc(-c2ccc(Cl)cc2Cl)n1-c1ccc(Br)cc1 | 3 | 1 | -7 | 1 | -6 | 0 | / | /

Screens (PubChem)
